Calls of active or inactive are those of the source. No cut-off for these calls is given here.
Columns and labels:
MDA-MB-231 [1] = assay: Induction of apoptosis in human MDA-MB-231 cells measured after 24 hrs by annexin V-FITC/propidium iodide staining based flow cytometry; assay type: functional, cell-based; details: dose 0.1-1 µM
A549 = assay: Antiproliferative activity against human A549 cells assessed as reduction in cell viability measured after 5 days by beckman coulter counting method; assay type: functional, cell-based; details: A549, 120 h
Method in brief: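 Cells kept in DMEM with 10% FBS, 4 mM glutamine, 1 mM sodium pyruvate, penicillin/streptomycin and amphotericin, at 37 °C in 5% CO2. Seeded at 20,000 per well, then exposed to 5 concentrations for 5 days, with DMSO as vehicle. Viable cells counted on a cell viability analyzer. Viability expressed as treated/vehicle count, and IC50 taken from dose-response curves.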

[2] = Acute toxicity in Kunming mouse assessed as clinical change in eyes at 40 mg/kg, ip administered as single dose; assay type: organism-based; details: in vivo
Method in brief: (§1)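 Kunming mice in four groups (n = 8, half male, half female) got one intraperitoneal dose of 10, 20 or 40 mg/kg, or vehicle. Body weights were recorded daily after dosing. Eyes, skin and fur were checked for clinical signs. Mortality was recorded. Mice were dissected to look for ascites and to assess liver volume.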

MDA-MB-231 [3] = assay: Induction of apoptosis in human MDA-MB-231 cells assessed as necrotic cells at 0.1 uM measured after 24 hrs by annexin V-FITC/propidium iodide staining based flow cytometry (reference value: 4.74%); assay type: functional
[4] = molecular target: Mitogen-activated protein kinase 10 (Homo sapiens, UniProt P53779); assay: Inhibition of MAPK10 (unknown origin)
Chain of Mitogen-activated protein kinase 10 (P53779 whole entry): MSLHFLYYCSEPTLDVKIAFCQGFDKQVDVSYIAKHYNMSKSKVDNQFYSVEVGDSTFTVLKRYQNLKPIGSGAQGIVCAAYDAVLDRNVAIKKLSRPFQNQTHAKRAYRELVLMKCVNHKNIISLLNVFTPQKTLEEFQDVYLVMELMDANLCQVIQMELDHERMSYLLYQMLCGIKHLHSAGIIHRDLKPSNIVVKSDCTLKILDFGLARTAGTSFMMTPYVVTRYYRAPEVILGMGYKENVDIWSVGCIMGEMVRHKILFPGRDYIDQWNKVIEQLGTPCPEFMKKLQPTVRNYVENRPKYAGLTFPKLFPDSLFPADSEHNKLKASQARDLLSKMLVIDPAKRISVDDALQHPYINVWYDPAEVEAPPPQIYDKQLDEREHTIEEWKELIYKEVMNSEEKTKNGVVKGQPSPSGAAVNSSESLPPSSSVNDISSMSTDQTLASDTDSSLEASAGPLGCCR
Method in brief: (§2)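 Kinase inhibition was measured in two independent repeats, and IC50 is reported as their average with SD.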

[5] = Acute toxicity in Kunming mouse assessed as mortality at 10 to 40 mg/kg, ip administered as single dose; assay type: organism-based; details: in vivo, dose 10-40 mg/kg; method in brief: as §1
[6] = Acute toxicity in Kunming mouse assessed as clinical change in skin at 40 mg/kg, ip administered as single dose; assay type: organism-based; details: in vivo; method in brief: as §1
[7] = Acute toxicity in Kunming mouse assessed as body weight loss at 40 mg/kg, ip administered as single dose; assay type: organism-based; details: in vivo; method in brief: as §1
[8] = Toxicity in mouse implanted with mouse 4T1 cells assessed as increase in spleen size at 2 mg/kg, ip administered daily for 12 days measured post last dose; assay type: organism-based; details: in vivo, 288 h, time 12 day
Method in brief: (§3)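 Orthotopic 4T1-bearing mice (n = 6 per group) were dosed i.p. daily with vehicle, compound at 1 or 2 mg/kg, or doxorubicin at 1 mg/kg. At the end of treatment, tumors and major organs (liver, spleen) were harvested and photographed. Sections were H&E stained and examined by microscope.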

4T1 [9] = assay: Antitumor activity against mouse 4T1 cells implanted in mouse assessed as reduction in tumor weight at 1 to 2 mg/kg, ip administered daily for 12 days; assay type: functional, organism-based; details: dose 1-2 mg/kg, time 12.0 day
Method in brief: (§4)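 Mice bearing orthotopic 4T1 tumors were randomized into 4 groups (n = 6) once tumors reached about 100 mm2. Groups received vehicle, test compound at 1 or 2 mg/kg, or doxorubicin at 1 mg/kg, given i.p. every day. Body weight and tumor volume were recorded daily. Tumors were excised and weighed at the end, and inhibition was calculated against the saline control.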

Aurora kinase A = molecular target: T1, Aurora kinase A (Homo sapiens, UniProt O14965); assay: Inhibition of AURKA (unknown origin); method in brief: as §2
T1 sequence (O14965 whole entry): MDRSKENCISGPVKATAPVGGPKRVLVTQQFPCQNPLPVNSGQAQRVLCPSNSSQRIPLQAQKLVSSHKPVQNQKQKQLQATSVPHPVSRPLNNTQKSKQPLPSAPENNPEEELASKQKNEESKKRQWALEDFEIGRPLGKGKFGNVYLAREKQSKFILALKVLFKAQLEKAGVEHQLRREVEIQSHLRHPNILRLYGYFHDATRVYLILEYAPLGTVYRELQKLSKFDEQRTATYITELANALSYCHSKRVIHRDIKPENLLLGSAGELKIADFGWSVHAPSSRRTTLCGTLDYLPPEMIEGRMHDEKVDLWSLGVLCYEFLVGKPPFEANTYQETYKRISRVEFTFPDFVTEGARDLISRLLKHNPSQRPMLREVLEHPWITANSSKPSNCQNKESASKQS

MDA-MB-231 [10] = assay: Cell cycle arrest in human MDA-MB-231 cells assessed as accumulation at S phase at 1 uM measured after 24 hrs by propidium iodide staining based flow cytometry (reference value: 19.84%); assay type: functional
MDA-MB-231 [11] = assay: Induction of apoptosis in human MDA-MB-231 cells assessed as viable cells at 0.1 uM measured after 24 hrs by annexin V-FITC/propidium iodide staining based flow cytometry (reference value: 90.9%); assay type: functional; details: read-out: Activity
MDA-MB-231 [12] = assay: Induction of apoptosis in human MDA-MB-231 cells assessed as early apoptotic cells at 0.1 uM measured after 24 hrs by annexin V-FITC/propidium iodide staining based flow cytometry (reference value: 1.49%); assay type: functional
MDA-MB-231 [13] = assay: Induction of apoptosis in human MDA-MB-231 cells assessed as late apoptotic cells at 1 uM measured after 24 hrs by annexin V-FITC/propidium iodide staining based flow cytometry (reference value: 2.84%); assay type: functional
[14] = Acute toxicity in Kunming mouse assessed as clinical change in fur at 40 mg/kg, ip administered as single dose; assay type: organism-based; details: in vivo; method in brief: as §1
MDA-MB-231 [15] = assay: Antiproliferative activity against human MDA-MB-231 cells assessed as reduction in cell viability measured after 5 days by beckman coulter counting method; assay type: functional, cell-based; details: MDA-MB-231, 120 h
[16] = Acute toxicity in ip dosed Kunming mouse administered as single dose; assay type: organism-based; details: in vivo; method in brief: as §1
4T1 [17] = assay: Induction of apoptosis in mouse 4T1 cells implanted in mouse at 2 mg/kg, ip administered daily for 12 days measured post last dose by H and E staining based microscopic analysis; assay type: functional, organism-based; details: time 12.0 day; method in brief: as §3
[18] = Acute toxicity in Kunming mouse assessed as decrease in liver volume at 40 mg/kg, ip administered as single dose; assay type: organism-based; details: in vivo; method in brief: as §1
[19] = Toxicity in mouse implanted with mouse 4T1 cells assessed as extramedullary hematopoiesis in liver at 2 mg/kg, ip administered daily for 12 days measured post last dose by H and E staining based microscopic analysis; assay type: organism-based; details: in vivo, 288 h, time 12 day; method in brief: as §3
[20] = Toxicity in mouse implanted with mouse 4T1 cells assessed as extramedullary hematopoiesis in spleen at 2 mg/kg, ip administered daily for 12 days measured post last dose by H and E staining based microscopic analysis; assay type: organism-based; details: in vivo, 288 h, time 12 day; method in brief: as §3
4T1 [21] = assay: Antitumor activity against mouse 4T1 cells implanted in mouse assessed as tumor growth inhibition at 1 mg/kg, ip administered daily for 12 days relative to control; assay type: functional; details: 4T1, ip, 288 h, time 12 day, read-out: TGI; method in brief: as §4
HeLa = assay: Antiproliferative activity against human HeLa cells assessed as reduction in cell viability measured after 5 days by beckman coulter counting method; assay type: functional, cell-based; details: 120 h
MDA-MB-231 [22] = assay: Induction of apoptosis in human MDA-MB-231 cells assessed as viable cells at 1 uM measured after 24 hrs by annexin V-FITC/propidium iodide staining based flow cytometry (reference value: 90.9%); assay type: functional; details: read-out: Activity
[23] = Toxicity in mouse implanted with mouse 4T1 cells assessed as change in body weight at 1 to 2 mg/kg, ip administered daily for 12 days measured daily during compound dosing; assay type: organism-based; details: in vivo, 288 h, dose 1-2 mg/kg, time 12 day; method in brief: as §4
[24] = Acute toxicity in Kunming mouse assessed as development of ascites at 40 mg/kg, ip administered as single dose; assay type: organism-based; details: in vivo; method in brief: as §1

O=C1C=CC2(C=C1)OCC(=O)N2c1nc(-c2cccc3ccccc23)nn1-c1ccccc1
Activity (MDA-MB-231 [1]): Dose-dependent effect | IC50 (A549): 80 nM | Activity [2]: Non-Toxic | Activity (MDA-MB-231 [3]): 5.16% | IC50 [4]: > 100000 nM | Activity [5]: Non-Toxic | Activity [6]: Non-Toxic | Activity [7]: Toxic | Activity [8]: Toxic | Activity (4T1 [9]): Active | IC50 (Aurora kinase A): > 100000 nM | Activity (MDA-MB-231 [10]): 36.99% | viability at 0.1 µM (MDA-MB-231 [11]): 90.8% | Activity (MDA-MB-231 [12]): 1.32% | Activity (MDA-MB-231 [13]): 29% | Activity [14]: Non-Toxic | IC50 (MDA-MB-231 [15]): 50 nM | MTD [16]: > 40 mg/kg | Activity (4T1 [17]): Active | Activity [18]: Toxic | Activity [19]: Toxic | Activity [20]: Toxic | inhibition in vivo at 1 mg/kg (4T1 [21]): 18.2% | IC50 (HeLa): 70 nM | viability at 1 µM (MDA-MB-231 [22]): 35.7% | Activity [23]: Non-Toxic | Activity [24]: Toxic

Reference: ChEMBL document CHEMBL4732107, “Synthesis and anticancer activity evaluation of naphthalene-substituted triazole spirodienones” (Eur J Med Chem, 2021)
